From ChEMBL document CHEMBL1772948, “Chemistry and biology of macrolide antiparasitic agents” (J Med Chem, 2011)
Converted amounts (≈) assume the structure as drawn. The source made the active and inactive calls. The calls are words filed in the database; no cut-off is given here.

Assays:
Toxoplasma gondii [1] = test: Antiparasitic activity against green fluorescent protein expressing […] deficient Toxoplasma gondii RH infected in HFF assessed as decrease in density of parasitophorous vacuoles at 10 uM treated immediately after infection measured after 24 hrs by microscopic analysis; format: functional, organism-based
How it was run: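 GFP T. gondii RHΔhxgprt in HFF, compound (10 μM) added either with the inoculum ("0h") or after 6 h pre-infection and washing ("6h"); vacuoles per microscope field scored at 24 h, at least 20 random fields from each of three experiments.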

Toxoplasma gondii [2] = test: Antiparasitic activity against yellow fluorescent protein expressing Toxoplasma gondii 2F-1 infected in HFF treated immediately after infection measured after 48 hrs; format: functional, organism-based; details: 2F-1, 48 h
Toxoplasma gondii [3] = test: Antiparasitic activity against yellow fluorescent protein expressing Toxoplasma gondii 2F-1 treated 6 hrs after infection for 42 hrs followed by reinoculated into fresh HFF monolayers measured after 48 hrs; format: functional, organism-based
How it was run: (§1)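 Two-cycle protocol in HFF at 37 °C, 5% CO2, DMEM with 10% FBS. "0h": compound added with parasites, 48 h. "6h": parasites pre-incubated 6 h, uninvaded parasites removed, fresh medium with compound added, 42 h. Released tachyzoites were then harvested, purified and inoculated into fresh HFF without compound for the 2nd cycle. At least triplicate.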

Toxoplasma gondii [4] = test: Antiparasitic activity against yellow fluorescent protein expressing Toxoplasma gondii 2F-1 infected in HFF treated 6 hrs after infection measured after 48 hrs; format: functional, organism-based
HFF = test: Cytotoxicity against HFF after 48 hrs by MTS assay; format: cell-based; details: human
How it was run: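 Low-passage HFF seeded in 96-well plates and incubated 24h at 37 °C, then exposed to varying macrolide concentrations for 2 days; medium replaced with fresh medium plus MTS, 4h at 37 °C, absorbance 490 nm; CC50 = dose reducing viability by 50%.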

Bacillus subtilis = test: Antibacterial activity against Bacillus subtilis; format: functional
Toxoplasma gondii [5] = test: Antiparasitic activity against yellow fluorescent protein expressing Toxoplasma gondii 2F-1 treated immediately after infection for 48 hrs followed by reinoculated into fresh HFF monolayers measured after 48 hrs; format: functional, organism-based; details: 2F-1, 48 h; how it was run: as §1
Toxoplasma gondii [6] = test: Antiparasitic activity against Toxoplasma gondii 2F-1 expressing yellow fluorescent protein infected in HFF after 4 days; format: functional, organism-based; details: 2F-1, 96 h

MIC (Bacillus subtilis) [µM] | SMILES | Activity (Toxoplasma gondii [1]) | IC50 (Toxoplasma gondii [2]) [µM] | IC50 (Toxoplasma gondii [3]) [µM] | IC50 (Toxoplasma gondii [4]) [µM] | CC50 (HFF) [µM] | IC50 (Toxoplasma gondii [5]) [µM] | IC50 (Toxoplasma gondii [6]) [µM]
0.3 (≈ 0.252 µg/mL) | CC[C@H]1OC(=O)[C@H](C)[C@@H](O[C@H]2C[C@@](C)(OC)[C@@H](O)[C@H](C)O2)[C@H](C)[C@@H](O[C@@H]2O[C@H](C)C[C@H](N(C)C)[C@H]2O)[C@](C)(O)C[C@@H](C)CN(Cc2ccc(C)cc2)[C@H](C)[C@@H](O)[C@]1(C)O | Active | 5 | 0.7 | 9 | 38 | 0.6 | 
0.04 (≈ 0.0316 µg/mL) | CCCO/N=C1\[C@H](C)C[C@@](C)(O)[C@H](O[C@@H]2O[C@H](C)C[C@H](N(C)C)[C@H]2O)[C@@H](C)[C@H](O[C@H]2C[C@@](C)(OC)[C@@H](O)[C@H](C)O2)[C@@H](C)C(=O)O[C@H](CC)[C@@](C)(O)[C@H](O)[C@H]1C |  |  |  |  | 7 |  | 1.6
10 (≈ 8.06 µg/mL) | CCNC(=O)N1C[C@H](C)C[C@@](C)(O)[C@H](O[C@@H]2O[C@H](C)C[C@H](N(C)C)[C@H]2O)[C@@H](C)[C@H](O[C@H]2C[C@@](C)(OC)[C@@H](O)[C@H](C)O2)[C@@H](C)C(=O)O[C@H](CC)[C@@](C)(O)[C@H](O)[C@H]1C |  |  |  |  | 480 |  | 85
1.2 (≈ 0.882 µg/mL) | CC[C@H]1OC(=O)[C@H](C)[C@@H](O[C@H]2C[C@@](C)(OC)[C@@H](O)[C@H](C)O2)[C@H](C)[C@@H](O[C@@H]2O[C@H](C)C[C@H](N(C)C)[C@H]2O)[C@](C)(O)C[C@@H](C)CN[C@H](C)[C@@H](O)[C@]1(C)O |  |  |  |  | 386 |  | 65
10 (≈ 8.17 µg/mL) | C=CCO[C@]1(C)C[C@@H](C)CN(CCC)[C@H](C)[C@@H](O)[C@](C)(O)[C@@H](CC)OC(=O)[C@H](C)[C@@H](O[C@H]2C[C@@](C)(OC)[C@@H](O)[C@H](C)O2)[C@H](C)[C@H]1O[C@@H]1O[C@H](C)C[C@H](N(C)C)[C@H]1O |  |  |  |  | 42 |  | 15
0.3 (≈ 0.233 µg/mL) | C=CCN1C[C@H](C)C[C@@](C)(O)[C@H](O[C@@H]2O[C@H](C)C[C@H](N(C)C)[C@H]2O)[C@@H](C)[C@H](O[C@H]2C[C@@](C)(OC)[C@@H](O)[C@H](C)O2)[C@@H](C)C(=O)O[C@H](CC)[C@@](C)(O)[C@H](O)[C@H]1C |  |  |  |  | 103 |  | 13
1.2 (≈ 0.949 µg/mL) | CCCN1C[C@H](C)C[C@@](C)(OC)[C@H](O[C@@H]2O[C@H](C)C[C@H](N(C)C)[C@H]2O)[C@@H](C)[C@H](O[C@H]2C[C@@](C)(OC)[C@@H](O)[C@H](C)O2)[C@@H](C)C(=O)O[C@H](CC)[C@@](C)(O)[C@H](O)[C@H]1C |  |  |  |  | 106 |  | 20
0.8 (≈ 0.631 µg/mL) | C=CCN1C[C@H](C)C[C@@](C)(OC)[C@H](O[C@@H]2O[C@H](C)C[C@H](N(C)C)[C@H]2O)[C@@H](C)[C@H](O[C@H]2C[C@@](C)(OC)[C@@H](O)[C@H](C)O2)[C@@H](C)C(=O)O[C@H](CC)[C@@](C)(O)[C@H](O)[C@H]1C |  |  |  |  | 84 |  | 13
5 (≈ 3.82 µg/mL) | CC[C@H]1OC(=O)[C@H](C)[C@@H](O[C@H]2C[C@@](C)(OC)[C@@H](O)[C@H](C)O2)[C@H](C)[C@@H](O[C@@H]2O[C@H](C)C[C@H](N(C)C)[C@H]2O)[C@](C)(OC)C[C@@H](C)CN(C)[C@H](C)[C@@H](O)[C@]1(C)O |  |  |  |  | 454 |  | 89
0.6 (≈ 0.466 µg/mL) | CCCN1C[C@H](C)C[C@@](C)(O)[C@H](O[C@@H]2O[C@H](C)C[C@H](N(C)C)[C@H]2O)[C@@H](C)[C@H](O[C@H]2C[C@@](C)(OC)[C@@H](O)[C@H](C)O2)[C@@H](C)C(=O)O[C@H](CC)[C@@](C)(O)[C@H](O)[C@H]1C |  |  |  |  | 139 |  | 16

Second part, the compound before the results:

SMILES | MIC (Bacillus subtilis) [µM] | Activity (Toxoplasma gondii [1]) | IC50 (Toxoplasma gondii [2]) [µM] | IC50 (Toxoplasma gondii [3]) [µM] | IC50 (Toxoplasma gondii [4]) [µM] | CC50 (HFF) [µM] | IC50 (Toxoplasma gondii [5]) [µM] | IC50 (Toxoplasma gondii [6]) [µM]
C=CCO[C@]1(C)C[C@@H](C)CN(Cc2ccccc2)[C@H](C)[C@@H](O)[C@](C)(O)[C@@H](CC)OC(=O)[C@H](C)[C@@H](O[C@H]2C[C@@](C)(OC)[C@@H](O)[C@H](C)O2)[C@H](C)[C@H]1O[C@@H]1O[C@H](C)C[C@H](N(C)C)[C@H]1O | 6 (≈ 5.19 µg/mL) |  | 7 | > 10 | > 10 | 14 | 10 | 5
CC[C@H]1OC(=O)[C@H](C)[C@@H](O[C@H]2C[C@@](C)(OC)[C@@H](O)[C@H](C)O2)[C@H](C)[C@@H](O[C@@H]2O[C@H](C)C[C@H](N(C)C)[C@H]2O)[C@](C)(OC)C[C@@H](C)CN[C@H](C)[C@@H](O)[C@]1(C)O | 2.5 (≈ 1.87 µg/mL) |  |  |  |  | 460 |  | 106
C=CCO[C@]1(C)C[C@@H](C)CN(CC=C)[C@H](C)[C@@H](O)[C@](C)(O)[C@@H](CC)OC(=O)[C@H](C)[C@@H](O[C@H]2C[C@@](C)(OC)[C@@H](O)[C@H](C)O2)[C@H](C)[C@H]1O[C@@H]1O[C@H](C)C[C@H](N(C)C)[C@H]1O | 5 (≈ 4.08 µg/mL) |  |  |  |  | 38 |  | 12
CC[C@H]1OC(=O)[C@H](C)[C@@H](O[C@H]2C[C@@](C)(OC)[C@@H](O)[C@H](C)O2)[C@H](C)[C@@H](O[C@@H]2O[C@H](C)C[C@H](N(C)C)[C@H]2O)[C@](C)(O)C[C@@H](C)CN(C(=O)NCc2ccccc2)[C@H](C)[C@@H](O)[C@]1(C)O | 1.2 (≈ 1.04 µg/mL) |  |  |  |  | 222 |  | 12
CC[C@H]1OC(=O)[C@H](C)[C@@H](O[C@H]2C[C@@](C)(OC)[C@@H](O)[C@H](C)O2)[C@H](C)[C@@H](O[C@@H]2O[C@H](C)C[C@H](N(C)C)[C@H]2O)[C@](C)(O)C[C@@H](C)/C(=N\OC)[C@H](C)[C@@H](O)[C@]1(C)O | 0.04 (≈ 0.0305 µg/mL) |  |  |  |  | 22 |  | 14
CC[C@H]1OC(=O)[C@H](C)[C@@H](O[C@H]2C[C@@](C)(OC)[C@@H](O)[C@H](C)O2)[C@H](C)[C@@H](O[C@@H]2O[C@H](C)C[C@H](N(C)C)[C@H]2O)[C@](C)(OC)C[C@@H](C)C(=O)[C@H](C)[C@@H](O)[C@]1(C)O [CLARITHROMYCIN] | 0.04 (≈ 0.0299 µg/mL) |  |  |  |  | 260 |  | 31
C=CCO/N=C1\[C@H](C)C[C@@](C)(O)[C@H](O[C@@H]2O[C@H](C)C[C@H](N(C)C)[C@H]2O)[C@@H](C)[C@H](O[C@H]2C[C@@](C)(OC)[C@@H](O)[C@H](C)O2)[C@@H](C)C(=O)O[C@H](CC)[C@@](C)(O)[C@H](O)[C@H]1C | 0.04 (≈ 0.0316 µg/mL) |  |  |  |  | 16 |  | 2.7
CCNC(=O)N1C[C@H](C)C[C@@](C)(OC)[C@H](O[C@@H]2O[C@H](C)C[C@H](N(C)C)[C@H]2O)[C@@H](C)[C@H](O[C@H]2C[C@@](C)(OC)[C@@H](O)[C@H](C)O2)[C@@H](C)C(=O)O[C@H](CC)[C@@](C)(O)[C@H](O)[C@H]1C | 10 (≈ 8.2 µg/mL) |  |  |  |  | 409 |  | 59
C=CCO[C@]1(C)C[C@@H](C)CN(C(=O)NCC)[C@H](C)[C@@H](O)[C@](C)(O)[C@@H](CC)OC(=O)[C@H](C)[C@@H](O[C@H]2C[C@@](C)(OC)[C@@H](O)[C@H](C)O2)[C@H](C)[C@H]1O[C@@H]1O[C@H](C)C[C@H](N(C)C)[C@H]1O | 5 (≈ 4.23 µg/mL) |  |  |  |  | 90 |  | 33
CC[C@H]1OC(=O)[C@H](C)[C@@H](O[C@H]2C[C@@](C)(OC)[C@@H](O)[C@H](C)O2)[C@H](C)[C@@H](O[C@@H]2O[C@H](C)C[C@H](N(C)C)[C@H]2O)[C@](C)(OC)C[C@@H](C)CN(Cc2ccccc2)[C@H](C)[C@@H](O)[C@]1(C)O | 0.3 (≈ 0.252 µg/mL) |  | 7 | 4 | 10 | 13 | 5 | 2
CC[C@H]1OC(=O)[C@H](C)[C@@H](O[C@H]2C[C@@](C)(OC)[C@@H](O)[C@H](C)O2)[C@H](C)[C@@H](O[C@@H]2O[C@H](C)C[C@H](N(C)C)[C@H]2O)[C@](C)(O)C[C@@H](C)C(=O)[C@H](C)[C@@H](O)[C@]1(C)O [ERYTHROMYCIN] | 0.04 (≈ 0.0294 µg/mL) |  |  |  |  | 475 |  | 93
CC[C@H]1OC(=O)[C@H](C)[C@@H](O[C@H]2C[C@@](C)(OC)[C@@H](O)[C@H](C)O2)[C@H](C)[C@@H](O[C@@H]2O[C@H](C)C[C@H](N(C)C)[C@H]2O)[C@](C)(OC)C[C@@H](C)CN(C(=O)NCc2ccccc2)[C@H](C)[C@@H](O)[C@]1(C)O | 1.5 (≈ 1.32 µg/mL) |  |  |  |  | 62 |  | 16
C=CCO[C@]1(C)C[C@@H](C)CN(C(=O)NCc2ccccc2)[C@H](C)[C@@H](O)[C@](C)(O)[C@@H](CC)OC(=O)[C@H](C)[C@@H](O[C@H]2C[C@@](C)(OC)[C@@H](O)[C@H](C)O2)[C@H](C)[C@H]1O[C@@H]1O[C@H](C)C[C@H](N(C)C)[C@H]1O | 1.5 (≈ 1.36 µg/mL) |  |  |  |  | 28 |  | 6
CC[C@H]1OC(=O)[C@H](C)[C@@H](O[C@H]2C[C@@](C)(OC)[C@@H](O)[C@H](C)O2)[C@H](C)[C@@H](O[C@@H]2O[C@H](C)C[C@H](N(C)C)[C@H]2O)[C@](C)(O)C[C@@H](C)/C(=N\OCc2ccccc2)[C@H](C)[C@@H](O)[C@]1(C)O | 0.04 (≈ 0.0336 µg/mL) |  |  |  |  | 3 |  | 1.4
